Assay results: ChEMBL document CHEMBL3621123, “Discovery and Optimization of a Series of Pyrimidine-Based Phosphodiesterase 10A (PDE10A) Inhibitors through Fragment Screening, Structure-Based Design, and Parallel Synthesis” (J Med Chem, 2015)
Calls of active or inactive are those of the source. The calls are words filed in the database; no cut-off is given here.

What was measured:
[1] = target: cAMP and cAMP-inhibited cGMP 3',5'-cyclic phosphodiesterase 10A (Homo sapiens, UniProt Q9Y233); assay: Inhibition of human PDE10A2 transfected in AD293 cells by IMAP FP assay; type: cell-based
Method in brief: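 Ki values are the mean of at least two determinations, each from a 10-point dose–response curve.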

[2] = organism: Homo sapiens; assay: Selectivity ratio of Ki for human PDE5A1 to Ki for human PDE10A2
Method in brief: (§1)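 The ratio is PDEx Ki divided by PDE10A Ki. Each Ki is the mean of at least two determinations, each from a 10-point dose–response curve.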

[3] = organism: Homo sapiens; assay: Selectivity ratio of Ki for human PDE11A4 to Ki for human PDE10A2; method in brief: as §1
[4] = organism: Homo sapiens; assay: Selectivity ratio of Ki for human PDE9A2 to Ki for human PDE10A2; method in brief: as §1
[5] = organism: Homo sapiens; assay: Selectivity ratio of Ki for human PDE1A to Ki for human PDE10A2; method in brief: as §1
[6] = Selectivity ratio of Ki for rhesus monkey PDE2A3 to Ki for human PDE10A2; method in brief: as §1
[7] = organism: Homo sapiens; assay: Selectivity ratio of Ki for human PDE7A to Ki for human PDE10A2; method in brief: as §1
[8] = organism: Homo sapiens; assay: Selectivity ratio of Ki for human PDE8A1 to Ki for human PDE10A2; method in brief: as §1
[9] = organism: Homo sapiens; assay: Selectivity ratio of Ki for human PDE3A to Ki for human PDE10A2; method in brief: as §1
[10] = organism: Homo sapiens; assay: Selectivity ratio of Ki for human PDE4A1A to Ki for human PDE10A2; method in brief: as §1
[11] = Plasma concentration in Wistar Hannover rat at 1 mg/kg, ip measured after 3.5 hrs; type: ADME, organism-based
Method in brief: (§2)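 Plasma was sampled 3.5 h after a single ip dose, during the MK-801 hyperlocomotion study. Each value is the mean of two or three measurements.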

[12] = system: Rattus norvegicus; assay: Suppression of MK-801-induced hyperlocomotion in Wistar Hannover rat at 1 to 5 mg/kg, ip administered 120 mins followed by MK-801 induction measured after 90 mins; type: functional, organism-based
Method in brief: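 Rats received ip doses of 1, 3 or 5 mg/kg and were then challenged with MK-801. Psychostimulant-induced locomotor activity was the read-out.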

[13] = Plasma concentration in Wistar Hannover rat at 5 mg/kg, ip measured after 3.5 hrs; type: ADME, organism-based; method in brief: as §2
[14] = Plasma concentration in Wistar Hannover rat at 3 mg/kg, ip measured after 3.5 hrs; type: ADME, organism-based; method in brief: as §2

Sequence of cAMP and cAMP-inhibited cGMP 3',5'-cyclic phosphodiesterase 10A (Q9Y233 whole entry): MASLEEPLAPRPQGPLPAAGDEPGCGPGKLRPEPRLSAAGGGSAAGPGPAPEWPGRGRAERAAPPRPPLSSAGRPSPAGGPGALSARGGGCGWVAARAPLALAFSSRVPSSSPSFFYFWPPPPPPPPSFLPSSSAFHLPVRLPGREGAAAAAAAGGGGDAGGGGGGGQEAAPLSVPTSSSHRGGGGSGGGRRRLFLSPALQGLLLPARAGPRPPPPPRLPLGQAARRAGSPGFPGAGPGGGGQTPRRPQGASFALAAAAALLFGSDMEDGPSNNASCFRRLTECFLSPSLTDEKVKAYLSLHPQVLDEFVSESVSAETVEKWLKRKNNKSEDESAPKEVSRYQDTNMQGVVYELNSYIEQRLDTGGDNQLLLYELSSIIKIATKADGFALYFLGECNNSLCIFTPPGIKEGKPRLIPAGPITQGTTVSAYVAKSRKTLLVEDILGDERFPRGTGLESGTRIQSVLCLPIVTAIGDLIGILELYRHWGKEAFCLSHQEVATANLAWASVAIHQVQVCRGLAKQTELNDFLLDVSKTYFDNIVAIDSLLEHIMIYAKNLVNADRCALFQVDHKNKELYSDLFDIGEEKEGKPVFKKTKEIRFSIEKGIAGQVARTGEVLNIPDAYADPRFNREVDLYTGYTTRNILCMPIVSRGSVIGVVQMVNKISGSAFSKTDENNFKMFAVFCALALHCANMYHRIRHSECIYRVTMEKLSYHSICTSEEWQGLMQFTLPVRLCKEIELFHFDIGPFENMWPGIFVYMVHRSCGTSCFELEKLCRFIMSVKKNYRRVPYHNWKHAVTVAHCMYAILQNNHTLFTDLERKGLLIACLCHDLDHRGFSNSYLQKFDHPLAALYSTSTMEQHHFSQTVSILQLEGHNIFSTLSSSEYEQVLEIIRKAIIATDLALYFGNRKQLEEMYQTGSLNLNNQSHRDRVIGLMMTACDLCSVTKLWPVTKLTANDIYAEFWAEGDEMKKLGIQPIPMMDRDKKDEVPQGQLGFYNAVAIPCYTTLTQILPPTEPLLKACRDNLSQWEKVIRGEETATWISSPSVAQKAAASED

Row | Compound | Ki [1] | other results
1 | Cc1c(Cl)nc(C2CC2)nc1NCc1cnn(C)c1 | 37 nM | 
2 | Cc1nc(CNc2nc(C3CC3)nc(Cl)c2C)cs1 | 18 nM | 
3 | Cc1nc(C)c(CNc2nc(OCCCc3cnc4ccccc4n3)nc(Cl)c2C)s1 | 0.37 nM | 
4 | Cc1nc(C)c(CNc2nc(OCCCc3nc4ccccc4s3)nc(Cl)c2C)s1 | 0.055 nM | 
5 | Cc1c(Cl)nc(C2CC2)nc1NCc1ccccc1 | 1400 nM | 
6 | CCNc1nc(C2CC2)nc(Cl)c1C | 1200 nM | 
7 | Cc1c(Cl)nc(C2CC2)nc1N1CCNCC1 | 4600 nM | 
8 | Cc1nc(C)c(CNc2nc(OCCC3CCCCN3)nc(Cl)c2C)s1 (centres undefined) | 590 nM | 
9 | Cc1nc(C)c(CNc2nc(OCCc3ccccn3)nc(Cl)c2C)s1 | 2 nM | 
10 | Cc1ncsc1CNc1nc(C2CC2)nc(Cl)c1C | 1600 nM | 
11 | Cc1ccc(CNc2nc(C3CC3)nc(Cl)c2C)cn1 | 130 nM | 
12 | Cc1c(Cl)nc(C2CC2)nc1NCc1ccncc1 | 200 nM | 
13 | Cc1c(Cl)nc(C2CC2)nc1N1CCCCC1 | 2100 nM | 
14 | COc1nc(Cl)c(C)c(NCc2sc(C)nc2C)n1 | 8.5 nM | 
15 | Cc1c(Cl)nc(C2CC2)nc1NC(C)c1ccncc1 (racemic) | 890 nM | 
16 | Cc1csc(CNc2nc(C3CC3)nc(Cl)c2C)n1 | 6800 nM | 
17 | Cc1c(Cl)nc(C2CC2)nc1Cl | 8700 nM | Ratio Ki [2]: 1; Ratio Ki [3]: 1; Ratio Ki [4]: 1; Ratio Ki [5]: 1; Ratio Ki [6]: 1; Ratio Ki [7]: 1; Ratio Ki [8]: 1; Ratio Ki [9]: 1; Ratio Ki [10]: 1
18 | Cc1cc(CNc2nc(C3CC3)nc(Cl)c2C)no1 | 51 nM | 
19 | Cc1ncc(CNc2nc(C3CC3)nc(Cl)c2C)s1 | 26 nM | 
20 | Cc1c(Cl)nc(C2CC2)nc1NCc1ccoc1 | 680 nM | 
21 | Cc1cc(CNc2nc(C3CC3)nc(Cl)c2C)on1 | 38 nM | 
22 | CCCNc1nc(C2CC2)nc(Cl)c1C | 880 nM | Ratio Ki [2]: 1; Ratio Ki [3]: 25; Ratio Ki [4]: 25; Ratio Ki [5]: 25; Ratio Ki [6]: 100; Ratio Ki [7]: 25; Ratio Ki [8]: 25; Ratio Ki [9]: 25; Ratio Ki [10]: 1

Row | Compound | Ki [1] | other results
23 | CCCOc1nc(Cl)c(C)c(NCc2sc(C)nc2C)n1 | 5.1 nM | 
24 | COc1ncc(CNc2nc(C3CC3)nc(Cl)c2C)s1 | 10 nM | 
25 | Cc1nc(C)c(CNc2nc(OCCCc3cn4ccccc4n3)nc(Cl)c2C)s1 | 0.047 nM | 
26 | Cc1c(N)nc(C2CC2)nc1Cl | 2200 nM | 
27 | Cc1cc(CN(C)c2nc(C3CC3)nc(Cl)c2C)on1 | 540 nM | 
28 | Cc1c(Cl)nc(C2CC2)nc1NCc1cccnc1 | 1000 nM | 
29 | C=C(F)CNc1nc(C2CC2)nc(Cl)c1C | 180 nM | 
30 | Cc1c(Cl)nc(C2CC2)nc1N(C)Cc1cnn(C)c1 | 220 nM | 
31 | Cc1c(Cl)nc(C2CC2)nc1NCCc1cnn(C)c1 | 1500 nM | 
32 | Cc1nc2c(s1)CN(c1nc(C3CC3)nc(Cl)c1C)CC2 | 1300 nM | 
33 | Cc1nc(C)c(CNc2nc(C3CC3)nc(Cl)c2C)s1 | 4.8 nM | Ratio Ki [2]: 100; Ratio Ki [3]: 25; Ratio Ki [4]: > 1000; Ratio Ki [5]: > 1000; Ratio Ki [6]: > 1000; Ratio Ki [7]: > 1000; Ratio Ki [8]: > 1000; Ratio Ki [9]: > 1000; Ratio Ki [10]: 100
34 | Cc1c(Cl)nc(C2CC2)nc1NCc1cncs1 | 1000 nM | 
35 | Cc1nc(C)c(CNc2nc(OCCCc3ccc4cccnc4n3)nc(Cl)c2C)s1 | 0.11 nM | 
36 | Cc1nc(C)c(CNc2nc(OCCCc3ccc4ccccc4n3)nc(Cl)c2C)s1 | 0.0082 nM | Ratio Ki [2]: > 1000; Ratio Ki [3]: > 1000; Ratio Ki [4]: > 1000; Ratio Ki [5]: > 1000; Ratio Ki [6]: > 1000; Ratio Ki [7]: > 1000; Ratio Ki [8]: > 1000; concentration at 3.5 h [11]: 17 nM; Ratio Ki [9]: > 1000; Ratio Ki [10]: > 1000; Activity [12]: Active; concentration at 3.5 h [13]: 110 nM; concentration at 3.5 h [14]: 83 nM
37 | Cc1c(Cl)nc(C2CC2)nc1N1CCCC1 | 5300 nM | 
38 | Cc1nc(C)c(CNc2nc(OCCO)nc(Cl)c2C)s1 | 12 nM | 
39 | Cc1nc(C)c(CNc2nc(OCCC3CCCCC3)nc(Cl)c2C)s1 | 400 nM | 
40 | Cc1c(Cl)nc(C2CC2)nc1NC1CCCC1 | 2800 nM | 
41 | Cc1c(Cl)nc(C2CC2)nc1NCc1ccon1 | 810 nM | 
42 | Cc1c(Cl)nc(C2CC2)nc1NC(C)C | 3600 nM | 
43 | Cc1nc(C)c(CNc2nc(OCCCc3nc4ccccc4[nH]3)nc(Cl)c2C)s1 | 0.02 nM | 
44 | Cc1nc(C)c(CNc2nc(OCCc3ccccc3)nc(Cl)c2C)s1 | 9 nM | 
